Laboratory results as given in ChEMBL document CHEMBL1129274, “Synthesis and growth inhibitory properties of glycosides of 1-O-hexadecyl-2-O-methyl-sn-glycerol, analogs of the antitumor ether lipid ET-18-OCH3 (edelfosine)” (1996).

Assays:
Format in all cases: functional
P388 [1] = test: Inhibitor activity against P388 (murine leukemia )cell line with varying concentration of the drug for 72 hrs; settings: Mus musculus, P388, 72 h
How it was run: (§1)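 Cells exposed 72 h to a range of drug concentrations; drug stocks prepared in ethanol. Growth read by in situ fixation and sulforhodamine B protein staining. GI50 is the concentration giving 50% growth inhibition. Each experiment's value comes from three wells on each of two separate plates (six wells); reported as mean ± SD over n experiments.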

[2] = system: Lewis lung carcinoma cell line; test: Inhibitor activity against Lewis lung (murine lung carcinoma)cell line with varying concentration of the drug for 72 hrs; settings: Mus musculus; how it was run: as §1
P388 [3] = test: Inhibitor activity against P388/Adr (murine leukemia )cell line with varying concentration of the drug for 72 hrs; settings: Mus musculus, P388, 72 h; how it was run: as §1
MCF7 [4] = test: Inhibitor activity against MCF-7(Human breast carcinoma)cell line with varying concentration of the drug for 72 hrs; settings: MCF7, 72 h; how it was run: as §1
MCF7 [5] = test: Inhibitor activity against MCF-7/Adr (Human colon carcinoma)cell line with varying concentration of the drug for 72 hrs; settings: MCF7, 72 h, in the assay text read “Human breast carcinoma” for “Human colon carcinoma”; how it was run: as §1
A549 = test: Inhibitor activity against A549 (Human lung carcinoma)cell line with varying concentration of the drug for 72 hrs; settings: A549, 72 h; how it was run: as §1
L1210 [6] = test: Inhibitor activity against L1210 (murine leukemia )cell line with varying concentration of the drug for 72 hrs; settings: Mus musculus, L1210, 72 h
How it was run: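 Murine L1210 leukemia cells grown in RPMI 1640 with 10% FBS. Exposed 72 h to a range of drug concentrations; drug stocks in ethanol. Growth read by in situ fixation and sulforhodamine B staining. GI50 is the concentration giving 50% growth inhibition. Each value comes from six wells over two plates; reported as mean ± SD.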

HT-29 = test: Inhibitor activity against HT-29 (Human colon carcinoma)cell line with varying concentration of the drug for 72 hrs; settings: HT-29, 72 h; how it was run: as §1
L1210 [7] = test: Inhibitor activity against L1210/vmdr (transfected with a plasmid containing mdr1) cell line with varying concentration of the drug for 72 hrs; settings: Mus musculus, L1210, 72 h
How it was run: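 L1210 leukemia transfected with human mdr1 (pHaMDR1/A), grown in RPMI 1640 with 10% FBS plus 0.06 µg/mL colchicine; colchicine removed one week before assay. Exposed 72 h to a range of drug concentrations (ethanol stocks). Sulforhodamine B staining after in situ fixation. GI50 is the concentration giving 50% growth inhibition, from six wells over two plates.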

CCCCCCCCCCCCCCCCOC[C@H](CO[C@@H]1O[C@@H](CO)[C@@H](O)[C@H](O)[C@@H]1OC)OC
GI50 (P388 [1]): 18.1 µM | GI50 [2]: 26 µM | GI50 (P388 [3]): 29.3 µM | GI50 (MCF7 [4]): 23.1 µM | GI50 (MCF7 [5]): 21.8 µM | GI50 (A549): 18.3 µM

CCCCCCCCCCCCCCCCOC[C@H](CO[C@H]1C[C@@H](O)[C@H](O)[C@H](CO)O1)OC
GI50 (L1210 [6]): 7.02 µM | GI50 (P388 [1]): 12.7 µM | GI50 [2]: 11.1 µM | GI50 (HT-29): 7.59 µM | GI50 (L1210 [7]): 7.09 µM | GI50 (P388 [3]): 10.2 µM | GI50 (MCF7 [4]): 6.93 µM | GI50 (MCF7 [5]): 12.8 µM | GI50 (A549): 9.9 µM

CCCCCCCCCCCCCCCCOC[C@H](CO[C@@H]1C[C@@H](O)[C@H](O)[C@H](CO)O1)OC
GI50 (L1210 [6]): 18.8 µM | GI50 (HT-29): 29.6 µM | GI50 (L1210 [7]): 26.9 µM | GI50 (MCF7 [4]): 24.4 µM | GI50 (MCF7 [5]): 24.4 µM | GI50 (A549): 19.7 µM

CCCCCCCCCCCCCCCCOC[C@H](CO[C@H]1O[C@@H](CO)[C@@H](O)[C@H](O)[C@H]1OC)OC
GI50 (L1210 [6]): 15.5 µM | GI50 (HT-29): 20 µM | GI50 (L1210 [7]): 16.5 µM | GI50 (MCF7 [4]): 18.2 µM | GI50 (MCF7 [5]): 18.6 µM | GI50 (A549): 15.6 µM

CCCCCCCCCCCCCCCCCCOC[C@H](COP(=O)([O-])OCC[N+](C)(C)C)OC [(R)-EDELFOSINE]
GI50 (L1210 [6]): 3.32 µM | GI50 (P388 [1]): 4.33 µM | GI50 [2]: 30.2 µM | GI50 (HT-29): 2.2 µM | GI50 (L1210 [7]): 11 µM | GI50 (P388 [3]): 6.39 µM | GI50 (MCF7 [4]): 9.66 µM | GI50 (MCF7 [5]): 30.4 µM | GI50 (A549): 5.05 µM

CCCCCCCCCCCCCCCCOC[C@H](CO[C@@H]1O[C@@H](CO)[C@@H](O)[C@H](O)[C@@H]1O)OC
GI50 (L1210 [6]): 16.2 µM | GI50 (HT-29): 23.2 µM | GI50 (L1210 [7]): 18.9 µM | GI50 (MCF7 [4]): 21.7 µM | GI50 (MCF7 [5]): 23.3 µM | GI50 (A549): 18.1 µM
